ARNT-TACC3 inh = disruptors of human ARNT/TACC3 interaction; Q9Y6A5; AlphaScreen His-ARNT PAS-B/GST-TACC3 binding, luminescence; TACC3 fragment carries E629A point mutation; inhibition, % at 9.99 µM; 390,000 tested, 0.66% active; AID 623870;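 active = mean inhibition of replicates at least 50% and at least half of replicates each reaching 50%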;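 also: 0% = complete ARNT plus TACC3 wells and 100% = ARNT alone without TACC3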
miR-122 sensor = miR-122 inhibition in Huh7 cells; activation (reporter increase), % at 12.5 µM; Huh7 miR-122 Renilla luciferase sensor, 48 h; neutral wells = 0, positive control = 100; AID 602342; 340,000 tested, 0.3% active;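 active = mean replicate activation score at least 90 and every replicate individually at or above 90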;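 also: higher luciferase means less miR-122 activity so hits act as miR-122 inhibitors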
CFTR F508del cor = correctors of CFTR F508del function in bronchial epithelial cells | CFBE cells, YFP halide quenching; stimulated with forskolin plus potentiator P3; % fluorescence drop versus neutral controls | activity (quench increase), % at 7.58 µM | 350,000 tested, 0.36% active | AID 720511;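 active = mean added fluorescence quench of at least 8% versus neutral control, with both replicates also reaching 8%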;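 also: cells transiently co-express mutant CFTR-F508del with the halide-sensitive YFP; corrector assay measuring rescue of mutant channel to the surface after 24 h compound exposure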
CAL PDZ FP-1 = blocks peptide binding to human CAL PDZ domain. inhibition, % at 20 µM. 330,000 tested, 0.02% active. purified CAL PDZ, TMR-peptide fluorescence polarization, 1 h. AID 504414. Q9HD26;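 active = highest replicate inhibition of at least 40%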;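 also: plate controls were DMSO neutral control wells for no effect and unlabeled competitor peptide control wells for full effect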
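Control set: unlabelled peptide and DMSO controls / Material: purified CerCALP PDZ construct / Timing: 1 h incubation at room temperature before polarization reading / Doses: 20 µM, one dose / Detection: fluorescence polarization (mP)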
PGC1a acetyl inh = PGC1a acetylation modulation, inhibitor mode | inhibition, % at 15.6 µM | U2OS PGC1a acetylation, AlphaScreen anti-acetyl-lysine; with virally co-expressed GCN5 acetyltransferase | 350,000 tested, 0.17% active;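 active = every replicate shows inhibition of at least 40%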;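 also: 0% = neutral control wells and 100% = positive control wells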
CAL PDZ FP-2 = inhibitors of human CAL PDZ peptide binding | AID 602252 | Q9HD26 | purified CAL PDZ, TMR-peptide fluorescence polarization, 1 h | 300,000 tested, 0.92% active | inhibition, % at 24.9 µM;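 active = mean inhibition of at least 30% with at least half of replicates also reaching 30%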;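 also: 0% = DMSO neutral control and 100% = excess unlabeled competitor peptide PRC23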
Active calls of the source: *; [ ] = another dose, or the depositor's remark. In the library only some 1.7% were active in any assay of this set; here they are far more common.

For COc1ccc(-c2csc(N(Cc3ccco3)C(=O)c3cccs3)n2)cc1 the results were ARNT-TACC3 inh -7.2, miR-122 sensor 5.6, CFTR F508del cor 2.1, CAL PDZ FP-1 191.2*, PGC1a acetyl inh -7.0 and CAL PDZ FP-2 -2.9.
COC(=O)c1ccc(C2=NOC(C)(c3sc(-c4ccccc4)nc3C)C2)cc1 (stereo unspecified) was read as ARNT-TACC3 inh 0.9, miR-122 sensor -1.4, CFTR F508del cor -1.3, CAL PDZ FP-1 0.3, PGC1a acetyl inh 3.8 and CAL PDZ FP-2 44.9*.
For O=C(/C=C/c1ccco1)NC(=S)Nc1ccc(N2CCOCC2)c(Cl)c1 the results were ARNT-TACC3 inh -2.9, miR-122 sensor 103.9*, CAL PDZ FP-1 1.1 and PGC1a acetyl inh -6.7.
`CCCNC(=O)C[C@H]1CC[C@@H]2[C@@H](COc3ccc(NC(=O)COC)cc3C(=O)N2C)O1` gave ARNT-TACC3 inh 2.9, miR-122 sensor -29.2[16.7 µM], CFTR F508del cor -2.3 and PGC1a acetyl inh -1.2.
Screening O=C(O)c1cccc(NC(=S)N/N=C/c2cccc(O)c2)c1 returned CFTR F508del cor -0.6, CAL PDZ FP-1 -1.4 and CAL PDZ FP-2 -0.1.
Cc1nn(Cc2ccc(Cl)c(Cl)c2)c(C)c1NC(=O)c1sc2ccccc2c1Cl was read as ARNT-TACC3 inh -11.8, miR-122 sensor -32.3, PGC1a acetyl inh -9.1 and CAL PDZ FP-2 34.6*.
Screening Oc1cccc(C=NNc2ccccn2)c1 returned ARNT-TACC3 inh 12.7, CFTR F508del cor 0.9, CAL PDZ FP-1 0.7, PGC1a acetyl inh 10.9 and CAL PDZ FP-2 -9.1.
`Cc1cc(N/N=C/c2ccccc2O)c2ccccc2n1` gave ARNT-TACC3 inh 23.3, CFTR F508del cor 15.9*, CAL PDZ FP-1 -4.8 and CAL PDZ FP-2 -6.0.
For Cn1c(N)c(C(=O)COC(=O)c2ncc(Cl)c(Cl)c2Cl)c(=O)n(C)c1=O the results were miR-122 sensor -6.0, CFTR F508del cor -2.3, CAL PDZ FP-1 -0.9, PGC1a acetyl inh -1.1 and CAL PDZ FP-2 55.5*.
C[C@H]1CN([C@@H](C)CO)C(=O)Cc2cc(NC(=O)Cn3cnnn3)ccc2O[C@@H]1CN(C)S(C)(=O)=O was read as ARNT-TACC3 inh -51.7, miR-122 sensor 19.1[16.7 µM], CFTR F508del cor -2.0 and PGC1a acetyl inh 1.8.
Screening CC(C)CNC(=O)C(=O)Nc1ccc2c(c1)N(S(=O)(=O)c1cccs1)CCC2 returned ARNT-TACC3 inh -2.8, miR-122 sensor 0.1, CFTR F508del cor -0.1, CAL PDZ FP-1 -0.6 and PGC1a acetyl inh -23.8.
For O=C(Cc1ccncc1)NCC[C@@H]1CC[C@H](NC(=O)Nc2ccc(Cl)cc2)[C@H](CO)O1 the results were ARNT-TACC3 inh 4.5, CFTR F508del cor -3.1 and PGC1a acetyl inh -1.6.
`C=C1C(=O)[C@]23C[C@H]1CC[C@H]2[C@]1(C)[C@@H](O)CC[C@@](C)(C(=O)O)[C@H]1C[C@@H]3O` gave miR-122 sensor -4.2, CFTR F508del cor -0.1 and PGC1a acetyl inh -14.3.
Screening CCOC(=O)C1=C(C)NC(=O)NC1c1ccc(Br)o1 (stereo unspecified) returned CAL PDZ FP-1 1.1 and CAL PDZ FP-2 -0.2.
O=C(NCc1ccccn1)Nc1cccc(NC(=O)NCc2ccccn2)c1 was read as ARNT-TACC3 inh 78.2*, miR-122 sensor -7.2, CAL PDZ FP-1 -0.6, PGC1a acetyl inh -10.0 and CAL PDZ FP-2 -1.9.
For O=C(NC1CCCCC1)c1cc(C2CC2)nn1-c1ccccc1 the results were miR-122 sensor 2.4, CFTR F508del cor 22.5*, CAL PDZ FP-1 -1.3, PGC1a acetyl inh -2.5 and CAL PDZ FP-2 17.3.
COC(=O)C1=CN(Cc2ccc(OC)c(OC)c2)C=C(C(=O)OC)C1c1cccc(O)c1 was read as ARNT-TACC3 inh -24.1, miR-122 sensor -8.8, CFTR F508del cor 4.0, CAL PDZ FP-1 -0.3, PGC1a acetyl inh 74.2* and CAL PDZ FP-2 -1.7.
`C[C@@H]1CN([C@H](C)CO)C(=O)Cc2cc(NC(=O)CCN3CCOCC3)ccc2O[C@H]1CN(C)C(=O)Nc1ccc2c(c1)OCO2` gave ARNT-TACC3 inh 46.5*, miR-122 sensor 4.6[16.7 µM], CFTR F508del cor -0.7 and PGC1a acetyl inh -3.2.
Screening NCC[C@H]1CC[C@H](NC(=O)CCN2CCCCC2)[C@@H](CO)O1 returned ARNT-TACC3 inh 5.5, CFTR F508del cor 0.4 and PGC1a acetyl inh 2.3.
Screening COc1cc(C(=O)NC(c2ccccc2)c2ccccc2)cc(OC)c1OC returned ARNT-TACC3 inh -3.8, miR-122 sensor -8.0, CFTR F508del cor -0.8, CAL PDZ FP-1 -0.4, PGC1a acetyl inh -22.7 and CAL PDZ FP-2 51.5*.
For COCC(=O)N1[C@H](CO)[C@@H](c2ccc(-c3cccc(OC)c3)cc2)C12CN(C(C)=O)C2 the results were CFTR F508del cor -4.3 and PGC1a acetyl inh -5.0.
`Cc1cc(/C=N/n2c(COc3ccccc3C)nc3ccccc3c2=O)c(O)c([N+](=O)[O-])c1` gave ARNT-TACC3 inh 7.0, CFTR F508del cor 8.2*, CAL PDZ FP-1 -1.2 and CAL PDZ FP-2 -4.7.
`C#Cc1ccc(NC(=O)C2(C)CCN2C(=O)c2cc(C)n(C)n2)cc1` (stereo unspecified) gave miR-122 sensor -2.4, CFTR F508del cor 8.1* and PGC1a acetyl inh -0.7.
For COc1ccc(O)c(/C=N/Nc2nc3ccccc3[nH]2)c1 the results were ARNT-TACC3 inh -12.7, CFTR F508del cor 4.4, CAL PDZ FP-1 -2.9, PGC1a acetyl inh -2.3 and CAL PDZ FP-2 -1.3.
Screening CCN(CC)S(=O)(=O)c1ccc(NC(=S)NC(=O)CC(C)C)cc1 returned ARNT-TACC3 inh 20.9, CAL PDZ FP-1 -2.1 and CAL PDZ FP-2 111.9*.
`Cc1cccc(NC(=O)CN2C(=O)N/C(=C/c3cc(C)n(-c4cccnc4)c3C)C2=O)c1` gave ARNT-TACC3 inh -3.3, CFTR F508del cor -2.0, CAL PDZ FP-1 -0.4, PGC1a acetyl inh -0.9 and CAL PDZ FP-2 74.3*.
Cc1ccc2nc(-c3ccc(Br)cc3)cc(C(=O)NCC3CCCO3)c2c1 (stereo unspecified) was read as miR-122 sensor -0.1, CFTR F508del cor 0.5 and PGC1a acetyl inh 8.9.
COc1ccc(CN2CCC(Oc3ccc(C(=O)N4CCCC4)cc3)CC2)c(F)c1 was read as ARNT-TACC3 inh 4.9, miR-122 sensor -10.1, CFTR F508del cor -2.9, CAL PDZ FP-1 0.1, PGC1a acetyl inh -1.9 and CAL PDZ FP-2 127.7*.
Cc1ccc(S(=O)(=O)NC(CC(C)C)C(=O)N2CC(C)OC(C)C2)cc1 (stereo unspecified) was read as ARNT-TACC3 inh -3.0, miR-122 sensor -3.1, CFTR F508del cor 1.4, CAL PDZ FP-1 -0.3, PGC1a acetyl inh 1.3 and CAL PDZ FP-2 75.5*.

Bioassay records from PubChem BioAssay.
